Measured values of several laboratories.
Each line is one published result; the experiments were not run side by side.
ALOX15: Polyunsaturated fatty acid lipoxygenase ALOX15 (ALOX15, Homo sapiens, UniProt P16050)
ALDH1A1: Aldehyde dehydrogenase 1A1 (ALDH1A1, Homo sapiens, UniProt P00352)

Compound | target | read-out | mode | method | notes | endpoint | value
COC(=O)C(C)n1nc(Cn2cc3cc(OCCF)c(Cl)cc3n2)c2ccccc2c1=O (racemic) | Sphingosine 1-phosphate receptor 1 (S1PR1, Homo sapiens, UniProt P21453) | ligand displacement | – | radioligand | cell membranes | IC50 | > 1 µM
CC(=O)N[C@H]1[C@H](O[C@H]2[C@H](O)[C@@H](NC(C)=O)C(O)O[C@@H]2CO)O[C@H](CO)[C@@H](O[C@@H]2O[C@H](CO)[C@@H](O)[C@H](O)[C@H]2NC(C)=O)[C@@H]1O (some centres unmarked) | MB (Equus caballus, UniProt P68082) | binding | – | – | – | Kd | ~346 µM
[C-]#[N+]CCOCCOc1ccc2c(-c3ccccc3C(=O)OCC)c3ccc(=O)cc-3oc2c1 | ALOX15 | enzyme activity | inhibitor | absorbance | – | IC50 | 20.8 µM
OC[C@H]1O[C@@H](Oc2ccc(O)c3cccc(O)c23)[C@H](O)[C@@H](O)[C@@H]1O | ALDH1A1 | enzyme activity | inhibitor | fluorescence | – | IC50 | < 10 µM
O=c1[nH]c(=O)c(Cc2cccc(C(F)(F)F)c2)c([C@H]2CC[C@H](c3ccccc3)CC2)[nH]1 | Solute carrier family 22 member 1 (SLC22A1, Homo sapiens, UniProt O15245) | transporter uptake | inhibitor | – | – | IC50 | > 1 µM
O=C1OC2(c3ccc(O)cc3Oc3cc(O)ccc32)c2ccccc21 | ALOX15 | enzyme activity | inhibitor | absorbance | – | IC50 | 44.8 µM
COc1nc2ccc(Br)cc2cc1[C@@H](c1ccccc1)[C@@](O)(CCN(C)C)c1cccc2ccccc12 | ALDH1A1 | enzyme activity | inhibitor | fluorescence | – | IC50 | < 10 µM
COc1nc(-c2cccc(-c3ccccc3)c2C)ccc1CNCCNC(=O)CCCCCCCCCCC(=O)N1CCN(CCNC(=O)c2cc3c(=O)n4cccc(C)c4nc3n(CCc3cccs3)c2=N)CC1 | Programmed cell death 1 ligand 1 (CD274, Homo sapiens, UniProt Q9NZQ7) | binding | – | BLI | – | Kd | 0.452 µM
NC/C(=C\F)COc1cccc(Cn2c(=S)[nH]c(=O)c3[nH]cnc32)c1 | Thyroid peroxidase (Homo sapiens, UniProt P07202) | enzyme activity | inhibitor | – | – | IC50 | 13 µM
OC[C@H]1OC(O)[C@H](O)[C@@H](O)[C@@H]1O (some centres unmarked) | Spliceosome RNA helicase DDX39B (DDX39B, Homo sapiens, UniProt Q13838) | binding | – | MST | – | Kd | 1860 µM
CNC(=O)[C@H](Cc1c[nH]c2ccccc12)NC(=O)[C@@H](CC(=O)NO)CC(C)C | Matrilysin (MMP7, Homo sapiens, UniProt P09237) | enzyme activity | inhibitor | – | – | IC50 | 0.00294 µM
